ChEMBL document CHEMBL2331267 (J Med Chem, 2013)

Tested on: not listed separately
Assay: Chemical stability of the compound in DMSO-d6 solution after 120 mins by LC/MS analysis
Assay type: physicochemical
Conditions: 2 h; call rule not given here

Row | Compound | Stability
1 | CCCCCCNC(=O)n1c(C)c(C)c(=O)[nH]c1=O | Unstable
2 | CCCCCCNC(=O)n1c(Cl)cc(=O)[nH]c1=O | Unstable

Tested on: not listed separately
Assay: Antiproliferative activity against human SW403 cells after 72 hrs by MTT assay
Assay type: functional, cell-based
Conditions: SW-403, 72 h
Summary of the method: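 SW403 cells exposed to compounds for 72 h; viability read by MTT reduction, n=4 per drug concentration; EC50 derived from concentration–response.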

Row | Compound | EC50 [nM]
3 | CCCCCCNC(=O)n1cc(-c2ccccc2)c(=O)[nH]c1=O | 24000
4 | CCCCCCNC(=O)n1cc(F)c(=O)n(C)c1=O | 22000
5 | CCCCCCCCNC(=O)n1ccc(=O)[nH]c1=O | 20000

Tested on: not listed separately
Assay: Chemical stability of the compound in buffer at pH 4.5 after 30 mins by LC/MS analysis
Assay type: physicochemical
Conditions: read-out: Stability

Row | Compound | remaining at 0.5 h [%]
6 | CCCCCCNC(=O)n1cc(C#N)c(=O)[nH]c1=O | 22

Target: T1, Acid ceramidase (Homo sapiens, UniProt Q13510)
T1 sequence (Q13510 whole entry): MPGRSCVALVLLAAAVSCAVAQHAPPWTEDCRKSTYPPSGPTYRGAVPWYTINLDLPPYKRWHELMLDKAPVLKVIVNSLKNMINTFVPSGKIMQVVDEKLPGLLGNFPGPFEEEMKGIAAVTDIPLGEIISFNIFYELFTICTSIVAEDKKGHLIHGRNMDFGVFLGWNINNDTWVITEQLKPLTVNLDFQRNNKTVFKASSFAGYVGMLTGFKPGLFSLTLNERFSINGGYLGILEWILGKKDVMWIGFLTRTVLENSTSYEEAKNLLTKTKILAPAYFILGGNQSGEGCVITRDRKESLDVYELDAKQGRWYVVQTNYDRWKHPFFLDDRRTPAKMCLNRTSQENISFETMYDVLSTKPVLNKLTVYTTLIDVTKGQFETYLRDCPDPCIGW
Assay: Inhibition of acid ceramidase (unknown origin)
Conditions: not given

Row | Compound | Ki [nM]
7 | CCCCCCCC/C=C\CCCCCCCC(=O)NCCO [OLEOYLETHANOLAMIDE] | 500000

Target: T2, Acid ceramidase (Rattus norvegicus, UniProt Q6P7S1)
T2 sequence (Q6P7S1 whole entry): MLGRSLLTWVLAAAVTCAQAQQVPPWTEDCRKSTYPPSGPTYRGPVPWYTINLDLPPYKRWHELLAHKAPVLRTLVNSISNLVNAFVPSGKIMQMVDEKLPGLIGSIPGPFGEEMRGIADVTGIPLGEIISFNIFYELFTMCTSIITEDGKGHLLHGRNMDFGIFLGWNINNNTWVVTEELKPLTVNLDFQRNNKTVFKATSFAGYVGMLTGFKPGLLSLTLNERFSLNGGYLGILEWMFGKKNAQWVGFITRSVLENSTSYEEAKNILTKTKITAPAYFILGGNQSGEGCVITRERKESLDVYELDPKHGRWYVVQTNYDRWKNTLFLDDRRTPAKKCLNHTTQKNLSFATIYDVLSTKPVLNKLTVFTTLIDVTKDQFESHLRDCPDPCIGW
Assay: Inhibition of rat recombinant acid ceramidase expressed in human HEK293 cells using N-lauroylceramide as substrate incubated for 30 mins prior to substrate addition measured after 30 mins by LC/MS analysis
Conditions: hek293
Summary of the method: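 Rat AC from cell lysate: sucrose/Tris homogenate, 12000g pellet, freeze–thaw in PBS, 105000g supernatant. Enzyme (50 μg protein) preincubated 30 min, 37 °C, with inhibitor (final DMSO 1%) in pH 4.5 phosphate/citrate buffer with 0.1% NP-40, 150 mM NaCl, 3 mM DTT; 100 μM N-lauroylceramide, 30 min, 37 °C; lauric acid quantified by LC/MS against heptadecanoic acid standard.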

Row | Compound | IC50
8 | CCCCCCNC(=O)n1c(C)c(C)c(=O)[nH]c1=O | ND(Unstable)
9 | CCCCCCN(C)C(=O)n1ccc(=O)[nH]c1=O | Not Active
10 | CCCCCCNC(=O)n1c(Cl)cc(=O)[nH]c1=O | ND(Unstable)
11 | CCCCCCNC(=O)N1CCC(=O)NC1=O | Not Active
12 | CCCCCCNC(=O)n1cc(C#N)c(=O)[nH]c1=O | ND(Unstable)

Same assay, conditions: hek293; read-out: IC50

Row | Compound | IC50 [nM]
13 | CCCCCCNC(=O)n1ccc(=O)[nH]c1=O | 426
14 | CCCCCCNC(=O)n1cc(F)c(=O)[nH]c1=O [CARMOFUR] | 29
15 | CCCCCCNC(=O)n1cc(C(F)(F)F)c(=O)[nH]c1=O | 12

Same assay, conditions: read-out: IC50

Row | Compound | IC50 [nM]
16 | CCCCCCCCCNC(=O)n1ccc(=O)[nH]c1=O | 464
17 | CCCCCCNC(=O)n1cc(C)c(=O)[nH]c1=O | 1460
18 | CCCCCCNC(=O)n1cc(F)c(=O)n(CC)c1=O | 18
19 | CCCCCCNC(=O)n1cc(F)c(=O)n(C)c1=O | 13
20 | CCCCCCCNC(=O)n1ccc(=O)[nH]c1=O | 325
21 | CCCCCCCCNC(=O)n1cc(F)c(=O)[nH]c1=O | 46
22 | CCCCNC(=O)n1ccc(=O)[nH]c1=O | 8500
23 | CCCCCCNC(=O)n1cc(F)c(=O)n(C(=O)c2ccccc2)c1=O | 20
24 | CCCCCCNC(=O)n1cc(F)c(=O)n(C(=O)OCC(C)C)c1=O | 16
25 | CCCCCCNC(=O)n1cc(F)c(=O)n(CC2CC2)c1=O | 61
26 | CCCCCCNC(=O)n1cc(F)c(=O)n(C(=O)C(C)C)c1=O | 21
27 | CCCCCCNC(=O)n1cc(F)c(=O)n(C(=O)OCC)c1=O | 12
28 | CCCCCCNC(=O)n1cc(CC)c(=O)[nH]c1=O | 733
29 | CCCCCCCCNC(=O)n1ccc(=O)[nH]c1=O | 283
30 | CCCCCCNC(=O)n1ccc(=O)n(C)c1=O | 53
31 | CCCCCNC(=O)n1ccc(=O)[nH]c1=O | 2100
32 | CCCCCCCCNC(=O)n1cc(F)c(=O)n(C(=O)OC)c1=O | 4
33 | CCCCCCNC(=O)n1cc(F)c(=O)n(C(=O)OC)c1=O | 7
